Experimental data as given in ChEMBL document CHEMBL5724801, “EUbOPEN Chemogenomics Library - Multiplex” (2024).
Several values for one entry are separate records, joined by “and”; a condition that tells them apart may be missing. Identical values can stand only once.

Tested on: Fibroblast
Assay: Multiplex assay against human fibroblast
Assay type: toxicity, cell-based
In short: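 With compound added, live cells were imaged on a CQ1 microscope at 37°C and 5% CO2; staining with Hoechst33342, BioTracker Green Microtubule Cytoskeleton Dye, MitoTracker Red and Annexin V Alexa Fluor 680 had been done at seeding. The CellPathfinder machine-learning gating scheme split cells into Hoechst high-intensity objects or normal cells, normal cells into healthy, pyknosed or fragmented nuclei, and pyknosed cells into mitotic or apoptotic. The tubulin, mitochondrial-mass and membrane-permeability phenotypes are per cents of healthy-nucleus cells.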

[1] = 12 h, 1 µM, compound concentration 1 uM
[2] = 12 h, 10 µM, compound concentration 10 uM
[3] = 24 h, 1 µM, compound concentration 1 uM
[4] = 24 h, 10 µM, compound concentration 10 uM
[5] = 48 h, 1 µM, compound concentration 1 uM
[6] = 48 h, 10 µM, compound concentration 10 uM

Structure (SMILES): Cc1ccc(F)cc1C(=O)Nc1ccc(C(=O)N2Cc3cccn3Cc3ccccc32)c(Cl)c1 [LIXIVAPTAN]
- Population Apoptotic (%) [1]: 40% and 50%
- Population Fragmented Nuclei (%) [1]: 11% and 30%
- Population Healthy Nuclei (%) [1]: 73% and 47%
- Population Hoechst High Intensity Objects (%) [1]: 5% and 3%
- Population Membrane Permeable-Phenotype (%) [1]: 0% and 1%
- Population Mitochondria Different-Phenotype (%) [1]: 3% and 9%
- Population Mitotic Cells (%) [1]: 59% and 50%
- Population Normal (%) [1]: 94% and 96%
- Population Pyknosed Nuclei (%) [1]: 15% and 21%
- Population Tubulin-Different-Phenotype (%) [1]: 28% and 38%
- Total Cell Count [1]: 186 and 117
- Population Apoptotic (%) [2]: 34% and 31%
- Population Fragmented Nuclei (%) [2]: 18% and 27%
- Population Healthy Nuclei (%) [2]: 58% and 46%
- Population Hoechst High Intensity Objects (%) [2]: 0% and 5%
- Population Membrane Permeable-Phenotype (%) [2]: 2% and 6%
- Population Mitochondria Different-Phenotype (%) [2]: 5% and 10%
- Population Mitotic Cells (%) [2]: 65% and 68%
- Population Normal (%) [2]: 99% and 94%
- Population Pyknosed Nuclei (%) [2]: 23% and 25%
- Population Tubulin-Different-Phenotype (%) [2]: 62% and 72%
- Total Cell Count [2]: 137 and 179
- Population Apoptotic (%) [3]: 50% and 32%
- Population Fragmented Nuclei (%) [3]: 12% and 33%
- Population Healthy Nuclei (%) [3]: 73% and 43%
- Population Hoechst High Intensity Objects (%) [3]: 1% and 3%
- Population Membrane Permeable-Phenotype (%) [3]: 1% and 5%
- Population Mitochondria Different-Phenotype (%) [3]: 0% and 5%
- Population Mitotic Cells (%) [3]: 50% and 67%
- Population Normal (%) [3]: 98% and 96%
- Population Pyknosed Nuclei (%) [3]: 14% and 23%
- Population Tubulin-Different-Phenotype (%) [3]: 33% and 52%
- Total Cell Count [3]: 172 and 126
- Population Apoptotic (%) [4]: 25% and 51%
- Population Fragmented Nuclei (%) [4]: 19% and 26%
- Population Healthy Nuclei (%) [4]: 63% and 51%
- Population Hoechst High Intensity Objects (%) [4]: 0% and 5%
- Population Membrane Permeable-Phenotype (%) [4]: 2% and 11%
- Population Mitochondria Different-Phenotype (%) [4]: 8% and 12%
- Population Mitotic Cells (%) [4]: 75% and 48%
- Population Normal (%) [4]: 99% and 94%
- Population Pyknosed Nuclei (%) [4]: 17% and 22%
- Population Tubulin-Different-Phenotype (%) [4]: 63% and 82%
- Total Cell Count [4]: 142 and 174
- Population Apoptotic (%) [5]: 63% and 50%
- Population Fragmented Nuclei (%) [5]: 18% and 37%
- Population Healthy Nuclei (%) [5]: 68% and 40%
- Population Hoechst High Intensity Objects (%) [5]: 8% and 0%
- Population Membrane Permeable-Phenotype (%) [5]: 0% and 4%
- Population Mitochondria Different-Phenotype (%) [5]: 3% and 11%
- Population Mitotic Cells (%) [5]: 36% and 50%
- Population Normal (%) [5]: 91% and 99%
- Population Pyknosed Nuclei (%) [5]: 13% and 21%
- Population Tubulin-Different-Phenotype (%) [5]: 28% and 53%
- Total Cell Count [5]: 181 and 111
- Population Apoptotic (%) [6]: 70% and 73%
- Population Fragmented Nuclei (%) [6]: 25% and 36%
- Population Healthy Nuclei (%) [6]: 62% and 51%
- Population Hoechst High Intensity Objects (%) [6]: 2% and 5%
- Population Membrane Permeable-Phenotype (%) [6]: 0% and 6%
- Population Mitochondria Different-Phenotype (%) [6]: 13%
- Population Mitotic Cells (%) [6]: 29% and 26%
- Population Normal (%) [6]: 97% and 94%
- Population Pyknosed Nuclei (%) [6]: 11%
- Population Tubulin-Different-Phenotype (%) [6]: 69% and 78%
- Total Cell Count [6]: 149 and 170

Structure (SMILES): CC(C)CC(=O)Nc1cncc(-c2ccc3[nH]nc(-c4nc5c(-c6cccc(F)c6)cncc5[nH]4)c3c2)c1 [LORECIVIVINT]
- Population Fragmented Nuclei (%) [1]: 12.2% and 10.34%
- Population Healthy Nuclei (%) [1]: 60.98% and 74.14%
- Population Hoechst High Intensity Objects (%) [1]: 0%
- Population Membrane Permeable-Phenotype (%) [1]: 6% and 10.08%
- Population Mitochondria Different-Phenotype (%) [1]: 10% and 9.3%
- Population Mitotic Cells (%) [1]: 95.45% and 62.96%
- Population Normal (%) [1]: 100%
- Population Pyknosed Nuclei (%) [1]: 26.83% and 15.52%
- Population Tubulin-Different-Phenotype (%) [1]: 36% and 44.19%
- Total Cell Count [1]: 164 and 174
- Population Apoptotic (%) [2]: 37.84% and 20.2%
- Population Fragmented Nuclei (%) [2]: 10.38% and 7.03%
- Population Healthy Nuclei (%) [2]: 64.01% and 61.34%
- Population Hoechst High Intensity Objects (%) [2]: 0%
- Population Membrane Permeable-Phenotype (%) [2]: 14.59% and 9.38%
- Population Mitochondria Different-Phenotype (%) [2]: 4.86% and 2.08%
- Population Mitotic Cells (%) [2]: 62.16% and 79.8%
- Population Normal (%) [2]: 100%
- Population Pyknosed Nuclei (%) [2]: 25.61% and 31.63%
- Population Tubulin-Different-Phenotype (%) [2]: 37.84% and 36.46%
- Total Cell Count [2]: 289 and 313
- Population Apoptotic (%) [3]: 12.9% and 25%
- Population Fragmented Nuclei (%) [3]: 14.37% and 8.2%
- Population Healthy Nuclei (%) [3]: 67.82% and 80.87%
- Population Hoechst High Intensity Objects (%) [3]: 0%
- Population Membrane Permeable-Phenotype (%) [3]: 6.78% and 12.84%
- Population Mitochondria Different-Phenotype (%) [3]: 5.08% and 2.7%
- Population Mitotic Cells (%) [3]: 87.1% and 75%
- Population Normal (%) [3]: 100%
- Population Pyknosed Nuclei (%) [3]: 17.82% and 10.93%
- Population Tubulin-Different-Phenotype (%) [3]: 34.75% and 50.68%
- Total Cell Count [3]: 174 and 183
- Population Apoptotic (%) [4]: 40% and 21.83%
- Population Fragmented Nuclei (%) [4]: 10% and 5.2%
- Population Healthy Nuclei (%) [4]: 49.38% and 59.65%
- Population Hoechst High Intensity Objects (%) [4]: 0%
- Population Membrane Permeable-Phenotype (%) [4]: 13.29% and 10.37%
- Population Mitochondria Different-Phenotype (%) [4]: 2.53% and 0.41%
- Population Mitotic Cells (%) [4]: 60% and 78.17%
- Population Normal (%) [4]: 100%
- Population Pyknosed Nuclei (%) [4]: 40.62% and 35.15%
- Population Tubulin-Different-Phenotype (%) [4]: 37.97% and 34.02%
- Total Cell Count [4]: 320 and 404
- Population Apoptotic (%) [5]: 16.67% and 32.43%
- Population Fragmented Nuclei (%) [5]: 16.43% and 12.15%
- Population Healthy Nuclei (%) [5]: 60.39% and 67.4%
- Population Hoechst High Intensity Objects (%) [5]: 0%
- Population Membrane Permeable-Phenotype (%) [5]: 8% and 13.93%
- Population Mitochondria Different-Phenotype (%) [5]: 9.6% and 4.92%
- Population Mitotic Cells (%) [5]: 83.33% and 67.57%
- Population Normal (%) [5]: 100%
- Population Pyknosed Nuclei (%) [5]: 23.19% and 20.44%
- Population Tubulin-Different-Phenotype (%) [5]: 32% and 47.54%
- Total Cell Count [5]: 207 and 181
- Population Apoptotic (%) [6]: 46.41% and 43.05%
- Population Fragmented Nuclei (%) [6]: 10.67% and 7.39%
- Population Healthy Nuclei (%) [6]: 33.6% and 33.77%
- Population Hoechst High Intensity Objects (%) [6]: 0%
- Population Membrane Permeable-Phenotype (%) [6]: 8.73% and 10.16%
- Population Mitochondria Different-Phenotype (%) [6]: 5.56% and 1.56%
- Population Mitotic Cells (%) [6]: 53.59% and 56.95%
- Population Normal (%) [6]: 100%
- Population Pyknosed Nuclei (%) [6]: 55.73% and 58.84%
- Population Tubulin-Different-Phenotype (%) [6]: 17.46% and 26.56%
- Total Cell Count [6]: 375 and 379
